This note sets out measurements from ChEMBL document CHEMBL4610013, “Heteroarylamide smoothened inhibitors: Discovery of N-[2,4-dimethyl-5-(1-methylimidazol-4-yl)phenyl]-4-(2-pyridylmethoxy)benzamide (AZD8542) and N-[5-(1H-imidazol-2-yl)-2,4-dimethyl-phenyl]-4-(2- pyridylmethoxy)benzamide (AZD7254)” (Bioorg Med Chem, 2020).

Structures are written as SMILES. Where only a bound is given, the exact number is not on record here.

A short description of series [1]: Metabolic stability in human liver microsomes assessed as intrinsic clearance. Type of series: ADME, Microsome. The note with it: read-out: CLH. (In general: Microsomes from liver hold many membrane-bound enzymes, among them those of drug oxidation.)
A short description of series [2]: Lipophilicity, logD of compound. The following applies: octanol/water. Type of series: physicochemical.
The nature of series [3]: Metabolic stability in rat liver microsomes assessed as intrinsic clearance. The format is ADME, Microsome. The note with it: read-out: CLH.
The nature of series [4]: Drug level in mouse plasma at 40 mg/kg, po administered as single dose measured after 8 hrs. The format is ADME, organism-based. An outline of the steps:
(§1)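 Plasma was taken from Colo205 tumour-bearing female nude mice sacrificed 1 or 8 h after a single 40 mg/kg oral dose. Drug concentrations were measured in µM.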

The nature of series [5]: Drug level in mouse plasma at 40 mg/kg, po administered as single dose measured after 1 hr. The format is ADME, organism-based. In a few lines:
as §1

A short description of series [6]: Metabolic stability in human hepatocytes assessed as intrinsic clearance measured per million cells. The format is ADME, cell-based, Hepatocyte. The note with it: read-out: CLH.
Series [7] in a line: Clearance in mouse. The format is ADME, organism-based. The note with it: in vivo.
A short description of series [8]: Half life in mouse. Type of series: ADME, organism-based. The following applies: in vivo.
The nature of series [9]: Clearance in rat. Type of series: ADME. The note with it: in vivo.
Series [10] in a line: Oral bioavailability in mouse. The note with it: in vivo. The format is ADME, organism-based.
A short description of series [11]: Oral bioavailability in rat. The format is ADME, organism-based. The note with it: in vivo.
Series [12] is described as follows: Half life in rat. The format is ADME. The following applies: in vivo.
Series [13] can be described thus: Metabolic stability in rat hepatocytes assessed as intrinsic clearance measured per million cells. The format is ADME, cell-based, Hepatocyte. The following applies: read-out: CLH.
A short description of series [14]: Half life in guinea pig. The following applies: in vivo. Type of series: ADME, Cavia porcellus.
Series [15] can be described thus: Clearance in guinea pig. The note with it: in vivo. Type of series: ADME, Cavia porcellus.
The subject of series [16] is MDR1. Nature of the series: Apparent permeability in LLC-PK1 cells expressing MDR1. The format is ADME, cell-based, Sus scrofa. The following applies: pig. An outline of the steps:
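The cells were MDR1-LLC PK1, a line engineered to express the P-gp efflux pump. Permeability was taken as apical-to-basolateral Papp (10⁻⁶ cm/s), and the efflux ratio was also derived.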

The nature of series [17]: Half life in dog. Type of series: ADME, Canis lupus familiaris. The following applies: in vivo.
A short description of series [18]: Volume of distribution at steady state in rat. The format is ADME. The following applies: in vivo, read-out: Vdss.
Series [19] is described as follows: Metabolic stability in mouse hepatocytes assessed as intrinsic clearance measured per million cells. Type of series: ADME, cell-based, Hepatocyte. The following applies: read-out: CLH.
Series [20] in a line: Clearance in dog. The note with it: in vivo. The format is ADME, Canis lupus familiaris.
Series [21] is described as follows: Volume of distribution at steady state in guinea pig. Type of series: ADME, Cavia porcellus. The note with it: in vivo, read-out: Vdss.
The nature of series [22]: Oral bioavailability in dog. Type of series: ADME, organism-based, Canis lupus familiaris. The note with it: in vivo.
Series [23] is described as follows: Volume of distribution at steady state in mouse. Type of series: ADME, organism-based. The following applies: in vivo, read-out: Vdss.
A short description of series [24]: Volume of distribution at steady state in dog. Type of series: ADME, Canis lupus familiaris. The following applies: in vivo, read-out: Vdss.
The nature of series [25]: Metabolic stability in dog hepatocytes assessed as intrinsic clearance measured per million cells. The format is ADME, cell-based, Canis lupus familiaris, Hepatocyte. The following applies: read-out: CLH.

As to `Cc1cc(C)c(-c2cccc(N)n2)cc1NC(=O)c1ccc(OCc2ccccn2)cc1`, the microsomal CLint in [1] came to 88 µL/min/mg; in series [3], 155 µL/min/mg. In series [2], the logD (commonly lipophilicity at a set pH, counting ionised and neutral species) is greater than 3.

With `Cc1cc(Cl)c(-c2cn(C)c(C)n2)cc1NC(=O)c1ccc(OCc2ccccn2)cc1`, the logD in series [2] was 3.3.

For the compound `Cc1cc(C)c(-c2c(C)nn(C)c2C)cc1NC(=O)c1ccc(OCc2ccccn2)cc1`, the values for the microsomal CLint in [1] and in [3] were 122 µL/min/mg and 271 µL/min/mg, respectively. Moreover, in [2], the logD is greater than 3.

`Cc1cc(C)c(-c2nc3ccccc3[nH]2)cc1NC(=O)c1ccc(OCc2ccccn2)cc1`: the results for the microsomal CLint in [1] and in series [3] were 30 µL/min/mg and 21 µL/min/mg, respectively. In [2], this compound showed a logD greater than 3.5.

For the compound `Cc1ccc(-c2cnc(C)n2C)cc1NC(=O)c1ccc(OCc2ccccn2)cc1`, in [4], the concentration at 8 h came out at 0.08 µM. This compound also gave a concentration at 1 h in series [5] of 1.8 µM. The compound further showed a logD in series [2] of 2.8.

As to `Cc1cc(C)c(-c2ccc(N)nn2)cc1NC(=O)c1ccc(OCc2ccccn2)cc1`, the microsomal CLint is less than 4 µL/min/mg in [1] and 8 µL/min/mg in series [3]. Further, the concentration at 8 h in series [4] stood at 2.7 µM. For the same compound, in series [5], the concentration at 1 h is 33 µM. Further, in series [2], the logD was determined as 2.6.

For `Cc1ccc(-c2[nH]cnc2C)cc1NC(=O)c1ccc(OCc2ccccn2)cc1`, in series [2], the logD was 2.9.

With `Cc1nc(-c2ccc(C)c(NC(=O)c3ccc(OCc4ccccn4)cc3)c2)c[nH]1`, in series [2], the logD came to 3.

`Cc1ccc(-c2ncc[nH]2)c(C)c1NC(=O)c1ccc(OCc2ccccn2)cc1` returned a concentration at 8 h in series [4] of 0.14 µM. Besides, in [5], the concentration at 1 h was 3.3 µM. In addition, the logD in [2] came to 2.8.

`Cc1ccc(-c2nccn2C)cc1NC(=O)c1ccc(OCc2ccccn2)cc1` had a log distribution coefficient (logD) in [2] of 2.8.

`Cc1cc(Cl)c(-c2nccn2C)cc1NC(=O)c1ccc(OCc2ccccn2)cc1` registered a logD in series [2] of 3.2.

Turning to `Cc1csc(-c2cc(NC(=O)c3ccc(OCc4ccccn4)cc3)c(C)cc2C)n1`, the microsomal CLint in series [1] was 513 µL/min/mg; in [3], 147 µL/min/mg. In addition, the logD in series [2] was greater than 3.

The compound `Cc1cc(Cl)c(-c2cn(C)cn2)cc1NC(=O)c1ccc(OCc2ccccn2)cc1` yielded a logD in [2] of 3.1.

As for `CS(=O)(=O)c1ccc(C(=O)Nc2ccc(Cl)c(-c3ccccn3)c2)c(Cl)c1` [VISMODEGIB], the hepatocyte CLint in series [6] is less than 1 µL/min/1e6 cells; in series [13], 16 µL/min/1e6 cells. Further, the concentration at 8 h in series [4] turned out to be 18.8 µM. In addition, the clearance – broadly, the volume of plasma or blood freed of the substance per unit of time – is 5.6 mL/min/kg in [7] and 2 mL/min/kg in series [9]. For the same compound, in [5], the concentration at 1 h came to 10.3 µM. Also, the values for the half-life in [8] and in [12] were 1 h and 1.9 h, respectively. Besides, the logD in [2] stood at 2.8. Further, the results for the bioavailability in [10] and in series [11] were 33% and 49%, respectively.

`Cc1ccc(-c2cn(C)cn2)cc1NC(=O)c1ccc(OCc2ccccn2)cc1` came in with a concentration at 8 h in series [4] of 16 µM. For the same compound, the concentration at 1 h in series [5] came to 63 µM. The compound also returned a logD in series [2] of 2.5.

With `Cc1cc(C)c(-c2cccnc2)cc1NC(=O)c1ccc(OCc2ccccn2)cc1`, the microsomal CLint in [1] came out at 62 µL/min/mg; in series [3], 78 µL/min/mg. This compound also showed a logD in [2] greater than 3.

As to `Cc1ccc(-c2ncc[nH]2)cc1NC(=O)c1ccc(OCc2ccccn2)cc1`, the concentration at 8 h in series [4] turned out to be 7.5 µM. Besides, the logD in series [2] came out at 3.

For the compound `Cc1cc(C)c(-c2c[nH]nc2C)cc1NC(=O)c1ccc(OCc2ccccn2)cc1`, the microsomal CLint amounted to 20 µL/min/mg in [1] and 55 µL/min/mg in series [3]. The concentration at 8 h in [4] worked out at 0.23 µM. The concentration at 1 h in series [5] was 5.5 µM. Further, in series [2], the logD is greater than 3.

The compound `Cc1ccc(-c2cn(C)c(C)n2)cc1NC(=O)c1ccc(OCc2ccccn2)cc1` gave a logD in series [2] of 2.7.

Take `Cc1cc(C)c(-c2cn(C)cn2)cc1NC(=O)c1ccc(OCc2ccccn2)cc1`: the half-life (in general, the time in which the quantity being followed falls by half) in series [14] is 4.2 h; in series [17] it was 1.4 h; in series [8], 0.8 h; in series [12] it was 2.4 h. Further, the clearance in series [15] is 1.6 mL/min/kg; in series [20], 4.7 mL/min/kg; in series [7], 6.1 mL/min/kg; in series [9] it was 1.7 mL/min/kg. In series [16], the Papp (in general, the rate of passage across a membrane or cell layer, normalised by area and donor concentration) was found to be 16.5 ×10⁻⁶ cm/s. The Vd in series [18] amounted to 0.2 L/kg; in [21] it was 0.5 L/kg; in series [23] it was 0.4 L/kg; in series [24] it was 0.5 L/kg. Besides, the hepatocyte CLint in [19] was less than 1 µL/min/1e6 cells; in series [6], 6 µL/min/1e6 cells; in [25], 10 µL/min/1e6 cells; in [13], 19 µL/min/1e6 cells. This compound came in with a concentration at 8 h in series [4] of 16 µM. Also, the bioavailability (usually the share of a dose that reaches the circulation, judged against a reference dose that is usually intravenous) in series [22] came to 32%; in series [10], 70%; in series [11], 90%. In addition, in series [5], the concentration at 1 h came out at 94 µM. The compound further had a logD in series [2] of 3.

As to `Cc1cc(C)c(-c2cnc(C)n2C)cc1NC(=O)c1ccc(OCc2ccccn2)cc1`, the values for the hepatocyte CLint in series [6] and in series [13] were 12 µL/min/1e6 cells and 32 µL/min/1e6 cells, respectively. In addition, the concentration at 8 h in series [4] worked out at 0.28 µM. The concentration at 1 h in series [5] stood at 2.9 µM. In [2], this compound returned a logD of 2.8.

As for `Cc1cc(C)c(-c2ccccn2)cc1NC(=O)c1ccc(OCc2ccccn2)cc1`, the microsomal CLint came to 209 µL/min/mg in series [1] and 296 µL/min/mg in [3]. Further, in series [2], the logD was greater than 3.

In turn, `Cc1cc(Cl)c(-c2ncc[nH]2)cc1NC(=O)c1ccc(OCc2ccccn2)cc1` returned a logD in [2] greater than 3.

For the compound `Cc1cc(F)c(-c2ncc[nH]2)cc1NC(=O)c1ccc(OCc2ccccn2)cc1`, the concentration at 8 h in series [4] is 20 µM. The compound also gave a concentration at 1 h in series [5] of 58 µM. For the same compound, in [2], the logD came out at 3. Besides, the hepatocyte CLint in series [13] was found to be 14 µL/min/1e6 cells.

`Cc1cc(C)c(-c2ccc(N)cn2)cc1NC(=O)c1ccc(OCc2ccccn2)cc1`: the values for the microsomal CLint in [1] and in [3] were 9 µL/min/mg and 32 µL/min/mg, respectively. The compound also had a logD in series [2] of 3.2.

With `Cc1ccc(-c2c[nH]cn2)cc1NC(=O)c1ccc(OCc2ccccn2)cc1`, the logD in series [2] came out at 2.8.

As to `Cc1cc(C)c(-c2ncc[nH]2)cc1NC(=O)c1ccc(OCc2ccccn2)cc1`, the half-life is 1.5 h in series [14], 3.3 h in [17], 0.7 h in [8] and 1.1 h in series [12]. In addition, the clearance in [15] was 18 mL/min/kg; in [20], 4 mL/min/kg; in series [7], 31 mL/min/kg; in series [9], 24 mL/min/kg. Also, the Papp in series [16] stood at 7.5 ×10⁻⁶ cm/s. The Vd in [18] was 1.2 L/kg; in [21], 1.8 L/kg; in series [23], 1.6 L/kg; in [24], 0.9 L/kg. In addition, the hepatocyte CLint in series [19] is 6.6 µL/min/1e6 cells; in series [6] it was 9 µL/min/1e6 cells; in series [25] it was 1.4 µL/min/1e6 cells; in series [13] it was 18 µL/min/1e6 cells. The same compound came in with a concentration at 8 h in series [4] of 1.9 µM. The values for the bioavailability in series [22], in [10] and in series [11] were 100%, 75% and 100%, respectively. Moreover, in [5], the concentration at 1 h was 22.3 µM. Moreover, in series [2], the logD was 3.1.
